# What was measured:
# [1] = target: 72 kDa type IV collagenase (Homo sapiens, UniProt P08253); assay: Inhibitory concentration against MMP-2
# How it was run: (§1)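 Continuous fluorescence assay of commercially sourced enzyme cleaving a synthetic peptide whose fluorophore (7-methoxycoumarin or 2-aminobenzoyl) is quenched by 2,4-dinitrophenyl. Signal is read at the fluorophore's excitation/emission wavelengths. MMP-2 was preactivated with APMA. MMP-3 used substrate Mca-PKPLAL-Dpa-AR-NH2.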
# [2] = target: Matrix metalloproteinase-14 (Homo sapiens, UniProt P50281); assay: Inhibitory concentration against MMP-14
# Collagenase 3 = Collagenase 3 (Bos taurus, UniProt O77656); assay: Inhibitory concentration against MMP-13 of bovine articular cartilage explants
# [3] = Inhibitory concentration against MMP-7; how it was run: as §1
# [4] = Inhibitory concentration against MMP-9; how it was run: as §1
# Bos taurus = organism: Bos taurus; assay: Selectivity ratio for IC50 of MMP-2 to that of MMP-13
# How it was run: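 Both IC50s come from continuous fluorescence assays using quenched peptide substrates (7-methoxycoumarin or 2-aminobenzoyl fluorophore, 2,4-dinitrophenyl quencher), read by plate fluorimeter. MMP-13 was prepared in-house. MMP-2 was commercial and activated with […]. […] The ratio is MMP-2 IC50 over MMP-13 IC50.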
# [5] = Inhibitory concentration against MMP-3; how it was run: as §1
# [6] = Total clearance from rat upon iv administration at 2 mg/kg; type: ADME, organism-based; parameters: dose 2 mg/kg, route intravenous; settings: in vivo
# How it was run: (§2)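 Rats were dosed intravenously at 2 mg/kg and orally at 5 mg/kg. Clearance and iv half-life come from the intravenous arm, oral half-life from the oral arm, and bioavailability from comparison of the two routes.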
# Interstitial collagenase = target: T1, Interstitial collagenase (Homo sapiens, UniProt P03956); assay: Inhibitory concentration against MMP-1
# T1 sequence (P03956 whole entry): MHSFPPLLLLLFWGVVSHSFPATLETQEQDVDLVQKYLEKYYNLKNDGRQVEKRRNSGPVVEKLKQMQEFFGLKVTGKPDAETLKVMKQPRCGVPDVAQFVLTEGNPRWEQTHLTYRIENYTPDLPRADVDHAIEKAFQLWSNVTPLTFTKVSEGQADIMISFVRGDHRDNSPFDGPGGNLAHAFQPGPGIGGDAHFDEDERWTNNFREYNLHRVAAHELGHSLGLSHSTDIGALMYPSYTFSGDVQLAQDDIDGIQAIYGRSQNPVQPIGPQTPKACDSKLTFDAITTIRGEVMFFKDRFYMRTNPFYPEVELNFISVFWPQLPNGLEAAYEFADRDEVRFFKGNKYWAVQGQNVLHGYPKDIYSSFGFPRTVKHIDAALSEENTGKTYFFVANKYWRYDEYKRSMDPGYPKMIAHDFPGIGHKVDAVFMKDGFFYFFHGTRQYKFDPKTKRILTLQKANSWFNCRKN
# How it was run: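 Continuous fluorescence assay with in-house prepared enzyme. The synthetic peptide substrate carries a 7-methoxycoumarin or 2-aminobenzoyl fluorophore quenched by energy transfer to 2,4-dinitrophenyl. Read in plate fluorimeter at fluorophore excitation/emission wavelengths.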
# [7] = Oral bioavailability in rat; type: ADME, organism-based; settings: in vivo; how it was run: as §2
# [8] = Half-life in rat upon iv administration; type: ADME, organism-based; settings: in vivo; how it was run: as §2
# [9] = Half-life in rat upon oral administration at 5 mg/kg; type: ADME, organism-based; parameters: dose 5 mg/kg, route oral; settings: in vivo; how it was run: as §2
# Chain of 72 kDa type IV collagenase (P08253 whole entry): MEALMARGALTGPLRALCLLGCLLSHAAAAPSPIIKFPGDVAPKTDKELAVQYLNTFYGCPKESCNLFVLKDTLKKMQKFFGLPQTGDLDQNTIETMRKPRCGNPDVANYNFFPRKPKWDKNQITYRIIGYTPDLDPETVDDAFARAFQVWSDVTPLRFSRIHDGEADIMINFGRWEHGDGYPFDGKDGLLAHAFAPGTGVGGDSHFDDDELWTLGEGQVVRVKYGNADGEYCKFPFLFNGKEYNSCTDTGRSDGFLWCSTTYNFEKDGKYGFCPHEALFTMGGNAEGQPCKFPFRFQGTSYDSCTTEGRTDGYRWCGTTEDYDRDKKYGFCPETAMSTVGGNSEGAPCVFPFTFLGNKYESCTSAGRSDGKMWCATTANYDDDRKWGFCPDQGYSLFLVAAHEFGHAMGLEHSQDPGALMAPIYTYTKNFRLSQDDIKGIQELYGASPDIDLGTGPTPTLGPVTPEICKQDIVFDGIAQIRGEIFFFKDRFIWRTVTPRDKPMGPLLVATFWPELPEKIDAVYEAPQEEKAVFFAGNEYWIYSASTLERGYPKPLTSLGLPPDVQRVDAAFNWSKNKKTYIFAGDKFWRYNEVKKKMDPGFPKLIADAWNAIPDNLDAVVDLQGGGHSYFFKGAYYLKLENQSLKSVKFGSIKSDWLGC
SMILES,IC50 [1],IC50 (Collagenase 3),Selectivity (Bos taurus),further results
CC(C)[C@H](NS(=O)(=O)c1ccc(-c2ccc(NCc3cc4ccccc4o3)cc2)cc1)C(=O)O,23.3 nM,4.9 nM,,IC50 [2]: 6600 nM
NC(=O)C[C@H](NS(=O)(=O)c1ccc(-c2ccc(NC(=O)c3cc4ccccc4o3)cc2)cc1)C(=O)O,,2.53 nM,,
O=C(NCCCCN1CCOCC1)c1cc2ccccc2o1,,3200 nM,,
O=C(Nc1ccc(-c2ccc(S(=O)(=O)N[C@@H](CO)C(=O)O)cc2)cc1)c1cc2ccccc2o1,27.8 nM,4.5 nM,,
CC(C)[C@H](NS(=O)(=O)c1ccc(-c2ccc(NC(=O)c3cc4cc([N+](=O)[O-])ccc4o3)cc2)cc1)C(=O)O,2 nM,0.7 nM,2.8,
CC(=O)Nc1ccc2oc(C(=O)Nc3ccc(-c4ccc(S(=O)(=O)N[C@H](C(=O)O)C(C)C)cc4)cc3)cc2c1,4 nM,0.98 nM,4.1,
COc1ccc2oc(C(=O)Nc3ccc(-c4ccc(S(=O)(=O)N[C@H](C(=O)O)C(C)C)cc4)cc3)cc2c1,1.9 nM,0.66 nM,2.8,IC50 [2]: 1.5 nM
CC(C)[C@H](NS(=O)(=O)c1ccc(-c2ccc(NC(=O)c3cc4c(OCc5ccccc5)cccc4o3)cc2)cc1)C(=O)O,,,18,
CC(C)C[C@H](NS(=O)(=O)c1ccc(-c2ccc(NC(=O)c3cc4ccccc4o3)cc2)cc1)C(=O)O,,2.19 nM,,

# Now from value to molecule, other results behind:
IC50 [1],IC50 (Collagenase 3),Selectivity (Bos taurus),SMILES,further results
1590 nM,14.9 nM,107,CC(Oc1cccc2oc(C(=O)Nc3ccc(-c4ccc(S(=O)(=O)N[C@H](C(=O)O)C(C)C)cc4)cc3)cc12)C(=O)O (stereo not given in full),IC50 [3]: 2500 nM; IC50 [4]: 5600 nM; IC50 [2]: 20000 nM; IC50 [5]: 843 nM
,3.4 nM,5.6,CC(C)[C@H](NS(=O)(=O)c1ccc(-c2ccc(NC(=O)c3cc4cc(NS(=O)(=O)c5ccccc5)ccc4o3)cc2)cc1)C(=O)O,
3.2 nM,0.6 nM,5.3,CC(C)[C@H](NS(=O)(=O)c1ccc(-c2ccc(NC(=O)c3cc4cc(Cl)ccc4o3)cc2)cc1)C(=O)O,
,2.33 nM,6.9,COc1cccc2oc(C(=O)Nc3ccc(-c4ccc(S(=O)(=O)N[C@H](C(=O)O)C(C)C)cc4)cc3)cc12,
5 nM,,,CC(C)[C@H](NS(=O)(=O)c1ccc(-c2ccc(NC(=O)c3cc4ccccc4o3)cc2)cc1)C(=O)O,clearance [6]: 2 mL/min/kg; IC50 (Interstitial collagenase): > 16000 nM; bioavailability [7]: 24%; half-life [8]: 3.7 h; half-life [9]: 3 h
2.14 nM,,,CC(C)[C@H](NS(=O)(=O)c1ccc(-c2ccc(NC(=O)c3csnn3)cc2)cc1)C(=O)O,
,10000 nM,,Cc1cc(C)c(N(Cc2ccccc2)S(=O)(=O)c2ccc(OCCNC(=O)c3cc4ccccc4o3)cc2)c(C(=O)NO)c1,
,1.5 nM,,CC(C)[C@H](NS(=O)(=O)c1ccc(-c2ccc(NC(=O)c3cc4cc(N)ccc4o3)cc2)cc1)C(=O)O,
12.1 nM,20.2 nM,0.6,COc1cccc2cc(C(=O)Nc3ccc(-c4ccc(S(=O)(=O)N[C@H](C(=O)O)C(C)C)cc4)cc3)oc12,IC50 [2]: 10900 nM
3.9 nM,0.43 nM,9.1,CC(C)[C@H](NS(=O)(=O)c1ccc(-c2ccc(NC(=O)c3cc4cc(NS(C)(=O)=O)ccc4o3)cc2)cc1)C(=O)O,
,22 nM,,O=C(O)CNS(=O)(=O)c1ccc(-c2ccc(NC(=O)c3cc4ccccc4o3)cc2)cc1,

# Reference: ChEMBL document CHEMBL1142820, “Identification of potent and selective MMP-13 inhibitors” (Bioorg Med Chem Lett, 2005)
